These results are taken from the M2OR odorant receptor database.

The first assay deals with T1, OR2B3 (Homo sapiens) (UniProt O76000).
T1 sequence (whole entry): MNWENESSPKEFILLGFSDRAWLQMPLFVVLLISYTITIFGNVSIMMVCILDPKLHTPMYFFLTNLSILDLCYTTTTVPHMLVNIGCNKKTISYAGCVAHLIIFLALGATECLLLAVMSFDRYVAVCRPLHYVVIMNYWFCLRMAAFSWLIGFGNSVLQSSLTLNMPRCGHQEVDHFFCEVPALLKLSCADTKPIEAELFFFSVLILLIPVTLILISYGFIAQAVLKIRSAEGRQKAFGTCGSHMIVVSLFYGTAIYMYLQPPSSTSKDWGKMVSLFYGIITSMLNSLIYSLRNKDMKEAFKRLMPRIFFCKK
The conditions noted are these: stereoisomer not certain. In a few lines:
(§1)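 Assay methods differ from source to source, frequently being transient luciferase assays in mammalian cell lines. For each receptor–molecule pair, the label responsive (active) applies when the original authors judged the measured signal statistically different from baseline, and non-responsive (inactive) applies otherwise.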
Turning to `CC(=O)C=CC1=C(C)CCCC1(C)C`, the “odorant receptor agonist call” value is “active”.

For the compound `CC=CC(=O)C1C(C)=CCCC1(C)C` (configuration not stated), the “odorant receptor agonist call” value was “inactive”.

On to `CC1CC(C)(c2ccccc2)CO1` (configuration not stated), for which the “odorant receptor agonist call” value was “inactive”.

For `CC(C)=CCCC(C)=CCO`, the “odorant receptor agonist call” value is “inactive”.

Consider `CC(=O)OCc1ccccc1`, for which the “odorant receptor agonist call” value was “inactive”.

With `CCc1ccc(CC(C)(C)C=O)cc1`, the “odorant receptor agonist call” value is “inactive”.

Take `CCCCCC1COCCC1OC(C)=O` (configuration not stated): the “odorant receptor agonist call” value was “inactive”.

On to `OCc1ccccc1`, for which the “odorant receptor agonist call” value was “inactive”.

On to `CC(C)CCCC(C)(C)O`, for which the “odorant receptor agonist call” value was “inactive”.

For `CCCC(C)C(=O)OCC` (configuration not stated), the “odorant receptor agonist call” value was “inactive”.

Regarding `C=CC(C)(CCC=C(C)C)OC(C)=O` (configuration not stated), the “odorant receptor agonist call” value is “inactive”.

`CC(C)=CCCC(C)CC=O` (configuration not stated): the “odorant receptor agonist call” value was “inactive”.

With `CCCCCC1C(=O)CCC1CC(=O)OC` (configuration not stated), the “odorant receptor agonist call” value is “inactive”.

As to `CC1=CCC2CC1C2(C)C` (configuration not stated), the “odorant receptor agonist call” value was “inactive”.

For `CCCCC1CCC(=O)O1` (configuration not stated), the “odorant receptor agonist call” value is “inactive”.

On to `Cc1ccc(C(C)C)cc1O`, for which the “odorant receptor agonist call” value is “inactive”.

Regarding `CCC=C(C)C(O)CCCCC` (configuration not stated), the “odorant receptor agonist call” value is “inactive”.

Consider `COc1ccc(C)cc1`, for which the “odorant receptor agonist call” value is “inactive”.

The next assay deals with T2, OR2C1 (Homo sapiens) (UniProt O95371).
T2 sequence (whole entry): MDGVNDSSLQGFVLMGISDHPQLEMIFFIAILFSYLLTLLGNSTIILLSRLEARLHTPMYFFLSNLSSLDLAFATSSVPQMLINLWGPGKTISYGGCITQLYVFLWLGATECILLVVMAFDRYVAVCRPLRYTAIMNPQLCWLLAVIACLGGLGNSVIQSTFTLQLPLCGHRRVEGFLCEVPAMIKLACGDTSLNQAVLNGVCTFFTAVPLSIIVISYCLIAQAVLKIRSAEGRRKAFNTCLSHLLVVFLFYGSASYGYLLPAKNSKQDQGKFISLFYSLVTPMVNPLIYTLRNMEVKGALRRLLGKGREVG
The conditions noted are these: stereoisomer not certain. Put shortly: as §1
Consider `C=CCOC(=O)CCCCCC`, for which the “odorant receptor agonist call” value was “inactive”.

For `O=C1CCOc2ccccc21`, the “odorant receptor agonist call” value is “inactive”.

In the case of `CC(C)=CCCC(C)=CCO`, the “odorant receptor agonist call” value is “inactive”.

Take `CC(=O)OCc1ccccc1`: the “odorant receptor agonist call” value was “inactive”.

`CCCCCCOC(C)=O`: the “odorant receptor agonist call” value is “inactive”.

As to `CC(=O)Oc1ccccc1`, the “odorant receptor agonist call” value was “inactive”.

Turning to `CCCCCCCCCO`, the “odorant receptor agonist call” value was “inactive”.

In the case of `CCCCCCCO`, the “odorant receptor agonist call” value was “inactive”.

With `O=C(c1ccccc1)c1ccccc1`, the “odorant receptor agonist call” value was “inactive”.

For the compound `CCCCCCO`, the “odorant receptor agonist call” value was “inactive”.

For `CCCCCOC(=O)CCCCC`, the “odorant receptor agonist call” value was “inactive”.

As to `CCCCCCCCCS`, the “odorant receptor agonist call” value was “active”.

For the compound `CCCCCCC(C)=O`, the “odorant receptor agonist call” value is “inactive”.

For `CCCCCCCCCC(=O)[O-].[H+]`, the “odorant receptor agonist call” value is “inactive”.
